From PubChem
CHRM4 antagonist = blocks acetylcholine activation of human M4 receptor. CHO-hM4 cells, ACh EC80, Fluo-8 calcium fluorescence. inhibition, % at 3 µM. 360,000 compounds, 0.73% hits. AID 624125;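 active = inhibition above its plate's cutoff, the mean inhibition of sample wells plus 3 SD, cut at about 27% in these data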;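 also: 0% = acetylcholine EC80 with DMSO and 100% = DMSO without agonist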
CHRM5 PAM = potentiates acetylcholine response at human M5 receptor; P08912; CHO-K1 hM5, Fluo-8 calcium, ACh EC20 PAM; 0% = ACh EC20, 100% = ACh EC100; activation, % at 3 µM; 360,000 compounds, 0.3% hits; AID 624038;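 active = activation above the run cutoff, the mean activation of all test compounds plus 3 SD, cut at about 18% in these data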
Target sequence (P08912 whole entry, looked up): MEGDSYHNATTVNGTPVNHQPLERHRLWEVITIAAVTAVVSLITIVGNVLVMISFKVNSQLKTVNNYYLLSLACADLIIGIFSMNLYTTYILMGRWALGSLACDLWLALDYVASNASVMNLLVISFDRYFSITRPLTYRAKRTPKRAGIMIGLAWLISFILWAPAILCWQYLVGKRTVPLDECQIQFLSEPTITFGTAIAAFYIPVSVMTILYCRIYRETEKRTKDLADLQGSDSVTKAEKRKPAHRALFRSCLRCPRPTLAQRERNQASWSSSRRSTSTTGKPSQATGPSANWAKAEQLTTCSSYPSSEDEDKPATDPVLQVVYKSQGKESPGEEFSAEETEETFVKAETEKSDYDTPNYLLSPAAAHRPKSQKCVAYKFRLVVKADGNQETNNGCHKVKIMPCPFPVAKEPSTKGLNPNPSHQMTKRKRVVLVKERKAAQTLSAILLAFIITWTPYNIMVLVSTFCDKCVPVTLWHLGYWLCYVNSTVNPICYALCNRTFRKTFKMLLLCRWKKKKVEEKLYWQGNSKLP
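system = human M5 receptor in CHO-K1 cells | reagent = EC20 acetylcholine as agonist stimulus | compound dosing = single-point, 3 µM nominal | incubation = Fluo-8 loading 80 min at 37 °C plus 30 min room temperature | detection = Fluo-8 calcium dye fluorescence, kinetic read | benchmarks = low control EC20 acetylcholine (0%), high control EC100 acetylcholine (100%)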
M5 antag = blocks acetylcholine activation of human M5 receptor; P08912; CHO-hM5 cells, Fluo-8 calcium fluorescence, ACh EC80; inhibition, % at 3 µM; 360,000 compounds, 0.59% hits;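 active = inhibition above a per-plate cutoff, the mean of that plate's test compounds plus 3 SD, cut at about 27% in these data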;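 also: 0% = acetylcholine EC80 with DMSO and 100% = DMSO without agonist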
M4 PAM = CHRM4 positive allosteric modulation; P08173; CHO-K1 hM4/Gqi5, Fluo-8 calcium fluorescence, ACh EC20; 0% = ACh EC20, 100% = maximal ACh; activation, % at 3 µM; 360,000 compounds, 0.4% hits;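 active = activation above its plate's cutoff, the mean activation of sample wells plus 3 SD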
CHRM4 agonist = agonists of human muscarinic M4 receptor (CHRM4) | 360,000 compounds, 0.14% hits | AID 624127 | P08173 | activation, % at 3 µM | CHO-K1 hM4/Gqi5, Fluo-8 calcium fluorescence; vehicle 0%, full acetylcholine response 100%;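 active = activation above the run mean over all test wells plus 3 SD, cut at about 32% in these data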;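 also: peak over basal fluorescence ratio per well then scaled between controls; 0% = DMSO wells and 100% = acetylcholine at EC100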
M5 ag = agonists of human muscarinic M5 receptor (CHRM5); P08912; CHO-K1 hM5 cells, Fluo-8 calcium fluorescence; 0% DMSO wells, 100% maximal acetylcholine response; activation, % at 3 µM; 360,000 compounds, 0.19% hits; AID 624037;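 active = activation above the run's mean over test compounds plus 3 SD, cut at about 23% in these data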;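 also: signal is peak over basal fluorescence ratio across the kinetic read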
Active calls of the source: *. Shown are actives, neighbours in structure and some others; about 1.8% of the full set was active somewhere.

SMILES	CHRM4 antagonist	CHRM5 PAM	M5 antag	M4 PAM	CHRM4 agonist	M5 ag
CCOC(=O)C1CCCN(C(=S)Nc2ccc(F)cc2)C1 (centres undefined)	-3	-12	-3	2	7	23
CCOC(=O)C1=C(c2ccccc2)NC(=O)NC1c1ccc(O)c(OCC)c1 (centres undefined)	0	-2	8	3	1	-3
CCOC(=O)C[C@@H]1OC[C@H](Cc2ccccc2)N1S(=O)(=O)c1ccc(C)cc1	11	4	-12	-8	5	-6
O=C(CNC(=O)c1ccccc1F)N/N=C/c1cn[nH]c1-c1ccccc1	17	-21	29*	-12	3	-9
Cc1c(NC(=O)Nc2ccc3c(c2)OCO3)cccc1[N+](=O)[O-]	-6	-9	20	3	12	-2
Cc1ccc(CNC(=O)C2CCC(=O)N(CCc3ccc(Cl)cc3)C2)cc1 (centres undefined)	-1	5	-10	-2	3	-1
O=C(NCc1cccc2ccsc12)c1cccs1	-18	9	-7	4	2	-3
COC(=O)CCCCCN1C(=O)NC(C2CC2)C(C(=O)OCc2ccccc2)=C1C (centres undefined)	16	-31	29*	-6	16	4
c1ccc(Nc2nc(N3CCOCC3)nc(N3CCOCC3)n2)cc1	3	5	17	31*	1	-3
CCCCCCCCCCC(C(=O)O)C1(C(=O)O)CCC(=O)O1 (centres undefined)	5	-2	8	3	0	3
CC(C)N(CCCNC(=O)c1nn(C)c2c1CS(=O)(=O)c1ccccc1-2)Cc1ccccc1	-28	7	-23	1	2	-11
CCN(CC)CC#CCC(O)(c1ccccc1)c1ccccc1	32*	-35	29*	-25	4	-16
Cc1ccc(C(OCC(C)(C)C[N+](C)(C)C)c2ccccc2)cc1 (centres undefined)	52*	-21	94*	-21	2	-11
Cc1cc(C(=O)CSc2nc3ccccc3c(=O)[nH]2)c(C)n1CC1CCCO1 (centres undefined)	27*	-34	36*	-16	19	4
Cc1ccc(OCC(O)Cn2c(=N)n(Cc3ccccc3)c3ccccc32)cc1 (centres undefined)	12	-7	10	-24	33*	3
O=C(Nc1ccc(-n2ccc(C(F)(F)F)n2)cc1)Nc1cccc(Cl)c1	27*	-30	38*	-50	18	7
O=C(CN1C(=O)NC2(CCOc3ccccc32)C1=O)NCCc1ccccc1 (centres undefined)	0	0	4	5	4	2
Cc1nc2scc(-c3ccc(C(C)(C)C)cc3)c2c(=O)n1N	9	-19	33*	-15	15	4
CCOc1ccc(C(=O)OC(C)CN2CCN(C)CC2)cc1 (centres undefined)	-25	-2	-10	3	2	-7
Cc1cccc(C)c1NC(=O)C(c1ccnc2ccccc12)n1c(=O)c(-c2ccco2)nc2ccccc21 (centres undefined)	7	-3	10	0	1	-2
Cc1noc(C)c1S(=O)(=O)Nc1ccc2c(c1)CC(=O)N([C@H](C)CO)C[C@H](C)[C@H](CN(C)S(=O)(=O)c1ccc(F)cc1)O2	59*	7	4	-14	1	-7
Cc1cc(-c2ccccc2)nc(Nc2nc3c(C)cccc3c(=O)[nH]2)n1	-4	5	1	7	2	-2
C=CCC1(C)C(=O)N(c2ccccc2)c2ccccc21 (centres undefined)	1	2	-4	1	-2	-2
COc1cc(/C=C2\COC/C(=C\c3ccc(O)c(OC)c3)C2=O)ccc1O	6	-16	10	-8	11	-12
COc1cc(/C=C/C(=O)O)cc(S(=O)(=O)Nc2cc(Cl)c(Cl)cc2Cl)c1OC	-11	14	-11	18	0	-1
O=C(CN1CCN(Cc2ccc3c(c2)OCO3)CC1)Nc1ccc2[nH]c(=O)[nH]c2c1	-3	2	8	16*	0	4
CCn1nc(C(=O)N2CCN(Cc3nc4ccccc4s3)CC2)c2ccccc2c1=O	35*	-36	20	-14	22	7
